Results reported in ChEMBL document CHEMBL1821701, “Stereochemical analysis of leubethanol, an anti-TB-active serrulatane, from Leucophyllum frutescens” (2011).
In brackets after ≈: the same amount, converted by molar mass.

Tests used:
Type in all cases: functional
[1] = tested on: Mycobacterium tuberculosis; experiment: Antitubercular activity against multidrug-resistant Mycobacterium tuberculosis CIBIN/UMF15:99 isolate by microplate Alamar blue assay
How it was run: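 Modified microplate Alamar Blue assay. H37Rv ATCC 27294 is susceptible to streptomycin, isoniazid, rifampin, ethambutol and pyrazinamide. Clinical isolate CIBIN/UMF15:99 is resistant to the same five drugs. Test stocks were 2 mg/mL in 20% DMSO in Middlebrook 7H9 broth, filter-sterilized. Final concentrations ran from 100 to 0.78 µg/mL. Read-out was MIC, at least in triplicate.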

[2] = tested on: Mycobacterium tuberculosis; experiment: Antitubercular activity against multidrug-resistant Mycobacterium tuberculosis CIBIN/UMF15:99 isolate by microplate Alamar blue assay relative to streptomycin
[3] = tested on: Mycobacterium tuberculosis; experiment: Antitubercular activity against multidrug-resistant Mycobacterium tuberculosis CIBIN/UMF15:99 isolate by microplate Alamar blue assay relative to rifampin

SMILES | MIC [1] | Ratio [2] | Ratio [3]
CO[C@H]1/C=C/O[C@@]2(C)Oc3c(C)c(O)c4c(O)c(c(/C=N/N5CCN(C)CC5)c(O)c4c3C2=O)NC(=O)/C(C)=C\C=C\[C@H](C)[C@H](O)[C@@H](C)[C@@H](O)[C@@H](C)[C@H](OC(C)=O)[C@@H]1C [RIFAMPIN] | > 100 µg/mL |  | 
CN[C@@H]1[C@H](O[C@H]2[C@H](O[C@H]3[C@H](O)[C@@H](O)[C@H](N=C(N)N)[C@@H](O)[C@@H]3N=C(N)N)O[C@@H](C)[C@]2(O)C=O)O[C@@H](CO)[C@H](O)[C@H]1O [STREPTOMYCIN] | > 100 µg/mL |  | 
CC(C)=CCC[C@H](C)[C@@H]1CC[C@@H](C)c2c(O)cc(C)cc21 [LEUBETHANOL] | 6.3 µg/mL (≈ 22 µM) | 16 | 16
NNC(=O)c1ccncc1 [ISONIAZID] | 3.1 µg/mL (≈ 22.6 µM) |  | 
CC[C@@H](CO)NCCN[C@@H](CC)CO [ETHAMBUTOL] | 8 µg/mL (≈ 39.2 µM) |  | 
